Measurements published in ChEMBL document CHEMBL1129357, “4-[4-[(2-Hydroxybenzoyl)amino]phenyl]butyric acid as a novel oral delivery agent for recombinant human growth hormone” (1996).

Key:
Format in all cases: functional
Rattus norvegicus [1] = assay: Ability to promote absorption of recombinant human growth hormone from gastrointestinal tract in rats by using ELISA assay at a of dose 25 mg/kg, rhGH 1 mg/kg by IC administration
Outline: (§1)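 Male Sprague-Dawley rats, 225-250 g, in groups of six or seven, with free access to water for 24 h beforehand. Ketamine 44 mg/kg plus thorazine 1.5 mg/kg given just before dosing. Aqueous delivery agent, adjusted to pH 7.2-7.8, with rhGH, given by oral gavage or intracolonic instillation. Serum rhGH measured by ELISA; peak concentration in ng/mL reported as mean ± SD.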

Rattus norvegicus [2] = assay: Ability to promote absorption of recombinant human growth hormone from the gastrointestinal tract in rats by using ELISA assay at a of dose 25 mg/kg, rhGH 1 mg/kg by IC administration; outline: as §1
Rattus norvegicus [3] = assay: Ability to promote absorption of recombinant human growth hormone from the gastrointestinal tract in rats by using ELISA assay. (Compound dose 300 mg/kg, rhGH 6 mg/kg by OG administration); outline: as §1
Rattus norvegicus [4] = assay: Ability to promote absorption of recombinant human growth hormone from the gastrointestinal tract in rats by using ELISA assay. (Compound dose 500 mg/kg, rhGH 6 mg/kg by OG administration); outline: as §1
Rattus norvegicus [5] = assay: Ability to promote absorption of recombinant human growth hormone from the gastrointestinal tract in rats by using ELISA assay. (Compound dose 200 mg/kg, rhGH 6 mg/kg by OG administration); outline: as §1
Rattus norvegicus [6] = assay: Ability to promote absorption of recombinant human growth hormone from the gastrointestinal tract in rats by using ELISA assay. (Compound dose 400 mg/kg, rhGH 6 mg/kg by OG administration); outline: as §1
Rattus norvegicus [7] = assay: Ability to promote absorption of recombinant human growth hormone (rhGH) from the gastrointestinal tract in rats by using ELISA assay. (Compound at a of dose 250 mg/kg, rhGH 6 mg/kg by OG administration); outline: as §1
Rattus norvegicus [8] = assay: Ability to promote absorption of recombinant human growth hormone from gastrointestinal tract in rats by using ELISA assay. (Compound dose 500 mg/kg, rhGH 6 mg/kg by OG administration); outline: as §1
Rattus norvegicus [9] = assay: Ability to promote absorption of recombinant human growth hormone (rhGH) from the gastrointestinal tract in rats by using ELISA assay. (Compound dose 300 mg/kg, rhGH 6 mg/kg by OG administration); outline: as §1
Rattus norvegicus [10] = assay: Ability to promote absorption of recombinant human growth hormone from the gastrointestinal tract in rats by using ELISA assay. (Compound dose 25 mg/kg, rhGH 6 mg/kg by OG administration); conditions: in the assay text read “rhGH 1 mg/kg by IC administration” for “rhGH 6 mg/kg by OG administration”; outline: as §1

## O=C(O)CCCc1ccc(NC(=O)/C=C/c2ccccc2F)cc1
Rattus norvegicus [1]
  Peak rhGH: 7.7 ng/mL

## O=C(O)CCCc1ccc(NC(=O)c2ccccc2F)cc1
Rattus norvegicus [2]
  Peak rhGH: 20.8 ng/mL
Rattus norvegicus [3]
  Peak rhGH: 43.4 ng/mL

## O=C(O)CCCc1ccc(NC(=O)CCCCc2ccccc2)cc1
Rattus norvegicus [1]
  Peak rhGH: 8.4 ng/mL

## O=C(CCCc1ccccc1)Nc1ccc(C(=O)O)cc1
Rattus norvegicus [4]
  Peak rhGH: 11.9 ng/mL

## O=C(O)CCCc1ccc(NC(=O)c2c(O)cccc2O)cc1
Rattus norvegicus [1]
  Peak rhGH: 20.9 ng/mL

## O=C(O)CCCc1ccc(NC(=O)CC2CCCCC2)cc1
Rattus norvegicus [4]
  Peak rhGH: 24.2 ng/mL

## O=C(O)CCCc1ccc(NC(=O)c2ccc(O)cc2O)cc1
Rattus norvegicus [5]
  Peak rhGH: 16.9 ng/mL

## O=C(O)CCCc1ccc(NC(=O)c2ccc(F)cc2)cc1
Rattus norvegicus [3]
  Peak rhGH: 2.8 ng/mL

## O=C(O)CCc1ccc(NC(=O)c2ccccc2O)cc1
Rattus norvegicus [1]
  Peak rhGH: 37.2 ng/mL

## COc1ccccc1/C=C/C(=O)Nc1ccc(CCC(=O)O)cc1
Rattus norvegicus [1]
  Peak rhGH: 61.7 ng/mL

## O=C(O)CCCc1ccc(NC(=O)Cc2ccccc2F)cc1
Rattus norvegicus [1]
  Peak rhGH: 7.3 ng/mL

## O=C(O)Cc1ccc(NC(=O)Cc2ccccc2)cc1
Rattus norvegicus [3]
  Peak rhGH: 9 ng/mL

## O=C(Cc1ccccc1)Nc1ccc(C(=O)O)cc1
Rattus norvegicus [4]
  Peak rhGH: 0 ng/mL

## O=C(O)CCCc1ccc(NC(=O)c2ccccc2C(=O)O)cc1
Rattus norvegicus [1]
  Peak rhGH: 22.3 ng/mL

## O=C(O)Cc1ccc(NC(=O)c2ccccc2O)cc1
Rattus norvegicus [1]
  Peak rhGH: 5.6 ng/mL

## O=C(O)CCCc1ccc(NC(=O)c2ccccc2Cl)cc1
Rattus norvegicus [2]
  Peak rhGH: 52.2 ng/mL

## O=C(O)CCCc1ccc(NC(=O)C2CCCCC2C(=O)O)cc1 (configuration not stated)
Rattus norvegicus [5]
  Peak rhGH: 0 ng/mL

## CCC(C(=O)Nc1ccc(CCCC(=O)O)cc1)c1ccccc1 (configuration not stated)
Rattus norvegicus [3]
  Peak rhGH: 5.9 ng/mL

## CC(C(=O)Nc1ccc(CCCC(=O)O)cc1)c1ccccc1 (configuration not stated)
Rattus norvegicus [3]
  Peak rhGH: 2.3 ng/mL

## O=C(O)CCCc1ccc(NC(=O)CCCc2ccccc2)cc1
Rattus norvegicus [3]
  Peak rhGH: 17.9 ng/mL

## O=C(O)CCCc1ccc(NC(=O)c2ccccc2[N+](=O)[O-])cc1
Rattus norvegicus [1]
  Peak rhGH: 14.9 ng/mL

## O=C(O)CCCc1ccc(NC(=O)c2ccccc2OC(F)(F)F)cc1
Rattus norvegicus [1]
  Peak rhGH: 56.8 ng/mL

## O=C(O)CCCc1ccc(NC(=O)c2cccc([N+](=O)[O-])c2)cc1
Rattus norvegicus [1]
  Peak rhGH: 33.5 ng/mL

## O=C(O)CCCc1ccc(NC(=O)c2cccc(-c3ccccc3)c2-c2ccccc2)cc1
Rattus norvegicus [4]
  Peak rhGH: 5.9 ng/mL

## O=C(O)CCCc1ccc(NC(=O)c2ccccc2O)cc1
Rattus norvegicus [2]
  Peak rhGH: 64.7 ng/mL
Rattus norvegicus [3]
  Peak rhGH: 49.7 ng/mL

## Cc1ccccc1C(=O)Nc1ccc(CCCC(=O)O)cc1
Rattus norvegicus [2]
  Peak rhGH: 9.08 ng/mL

## CC1CCC(C(=O)Nc2ccc(CCCC(=O)O)cc2)CC1 (configuration not stated)
Rattus norvegicus [6]
  Peak rhGH: 41.6 ng/mL

## O=C(O)CCCc1ccc(NC(=O)C2CCCCC2)cc1
Rattus norvegicus [4]
  Peak rhGH: 63.8 ng/mL

## O=C(O)CCCc1ccc(NC(=O)c2ccc(-c3ccccc3)cc2)cc1
Rattus norvegicus [4]
  Peak rhGH: 39.9 ng/mL

## Cc1ccccc1/C=C/C(=O)Nc1ccc(CCCC(=O)O)cc1
Rattus norvegicus [2]
  Peak rhGH: 16.4 ng/mL

## O=C(O)CCCc1ccc(NS(=O)(=O)c2ccccc2)cc1
Rattus norvegicus [4]
  Peak rhGH: 28 ng/mL
Rattus norvegicus [7]
  Peak rhGH: 2.6 ng/mL

## O=C(O)/C=C/c1ccc(NC(=O)c2ccccc2)cc1
Rattus norvegicus [6]
  Peak rhGH: 6.5 ng/mL

## O=C(O)Cc1ccc(NC(=O)CCc2ccccc2)cc1
Rattus norvegicus [3]
  Peak rhGH: 12.6 ng/mL

## CCC(C(=O)Nc1ccc(CCCC(=O)O)cc1)C1CCCCC1 (configuration not stated)
Rattus norvegicus [6]
  Peak rhGH: 0.5 ng/mL

## O=C(O)CCCc1ccc(NC(=O)c2ccccc2)cc1
Rattus norvegicus [2]
  Peak rhGH: 17.5 ng/mL
Rattus norvegicus [8]
  Peak rhGH: 21.7 ng/mL
Rattus norvegicus [9]
  Peak rhGH: 5.4 ng/mL

## CC(C)Cc1ccc(CC(=O)Nc2ccc(CCCC(=O)O)cc2)cc1
Rattus norvegicus [5]
  Peak rhGH: 7.8 ng/mL

## O=C(O)CCc1ccc(NC(=O)c2ccccc2[N+](=O)[O-])cc1
Rattus norvegicus [1]
  Peak rhGH: 17.6 ng/mL

## O=C(CCc1ccccc1)Nc1ccc(C(=O)O)cc1
Rattus norvegicus [4]
  Peak rhGH: 3.3 ng/mL

## COc1ccccc1/C=C/C(=O)Nc1ccc(C(=O)O)cc1
Rattus norvegicus [2]
  Peak rhGH: 30.4 ng/mL

## O=C(O)CCCc1ccc(NC(=O)/C=C/c2c(F)c(F)c(F)c(F)c2F)cc1
Rattus norvegicus [6]
  Peak rhGH: 49.7 ng/mL

## O=C(O)CCCc1ccc(NCc2ccccc2O)cc1
Rattus norvegicus [1]
  Peak rhGH: 32.5 ng/mL

## O=C(O)CCCc1ccc(NC(=O)c2cccc(Cl)c2)cc1
Rattus norvegicus [2]
  Peak rhGH: 0 ng/mL

## O=C(O)c1ccc(NC(=O)c2ccccc2O)cc1
Rattus norvegicus [1]
  Peak rhGH: 0 ng/mL

## O=C(O)CCCc1ccc(NCc2ccccc2)cc1
Rattus norvegicus [5]
  Peak rhGH: 20.4 ng/mL

## O=C(O)CCCc1ccc(NC(=O)/C=C/c2ccccc2)cc1
Rattus norvegicus [6]
  Peak rhGH: 49.7 ng/mL

## O=C(O)CCCc1ccc(NC(=O)Cc2ccccc2O)cc1
Rattus norvegicus [3]
  Peak rhGH: 0 ng/mL

## COc1cccc(O)c1C(=O)Nc1ccc(CCC(=O)O)cc1
Rattus norvegicus [1]
  Peak rhGH: 9.3 ng/mL

## COc1ccc(C(=O)Nc2ccc(CCCC(=O)O)cc2)cc1
Rattus norvegicus [3]
  Peak rhGH: 0 ng/mL

## O=C(O)CCCc1ccc(NC(=O)c2cccc(C(F)(F)F)c2)cc1
Rattus norvegicus [2]
  Peak rhGH: 17.6 ng/mL

## O=C(O)CCCc1ccc(NC(=O)C(O)C(O)c2ccccc2)cc1 (configuration not stated)
Rattus norvegicus [1]
  Peak rhGH: 2.5 ng/mL

## COc1ccccc1C(=O)Nc1ccc(CCCC(=O)O)cc1
Rattus norvegicus [1]
  Peak rhGH: 17.8 ng/mL

## O=C(O)CCCc1ccc(NC(=O)Cc2ccccc2)cc1
Rattus norvegicus [3]
  Peak rhGH: 8.1 ng/mL

## O=C(O)c1ccc(NC(=O)c2ccc(F)cc2)cc1
Rattus norvegicus [3]
  Peak rhGH: 1 ng/mL
Rattus norvegicus [1]
  Peak rhGH: 2.2 ng/mL

## O=C(O)CCCc1ccc(NC(=O)CCc2ccccc2)cc1
Rattus norvegicus [3]
  Peak rhGH: 12.8 ng/mL

## O=C(O)CCCc1ccc(NC(=O)CCOc2ccccc2)cc1
Rattus norvegicus [1]
  Peak rhGH: 44.1 ng/mL

## O=C(O)CCCc1ccc(NC(=O)c2ccc3c(c2)OCO3)cc1
Rattus norvegicus [1]
  Peak rhGH: 0 ng/mL

## O=C(O)CCCc1ccc(NC(=O)CCC(=O)c2ccccc2)cc1
Rattus norvegicus [1]
  Peak rhGH: 0.6 ng/mL

## CC1CCC(C(=O)Nc2ccc(C(=O)O)cc2)CC1 (configuration not stated)
Rattus norvegicus [6]
  Peak rhGH: 0 ng/mL

## Cc1cccc(C)c1C(=O)Nc1ccc(CCCC(=O)O)cc1
Rattus norvegicus [1]
  Peak rhGH: 7.7 ng/mL

## CN(C)c1cccc(C(=O)Nc2ccc(CCCC(=O)O)cc2)c1
Rattus norvegicus [1]
  Peak rhGH: 50.7 ng/mL

## COc1ccc(/C=C/C(=O)Nc2ccc(CCC(=O)O)cc2)cc1
Rattus norvegicus [1]
  Peak rhGH: 5 ng/mL

## O=C(CC1CCCCC1)Nc1ccc(C(=O)O)cc1
Rattus norvegicus [4]
  Peak rhGH: 0 ng/mL

## COc1ccccc1/C=C/C(=O)Nc1ccc(CCCC(=O)O)cc1
Rattus norvegicus [10]
  Peak rhGH: 32.9 ng/mL

## O=C(O)CCCc1ccc(NC(=O)C2CCCCCC2)cc1
Rattus norvegicus [6]
  Peak rhGH: 92.8 ng/mL

## O=C(O)CCCc1ccc(NC(=O)c2ccc(-c3ccccc3)c(-c3ccccc3)c2)cc1
Rattus norvegicus [6]
  Peak rhGH: 28.2 ng/mL

## O=C(O)Cc1ccc(NC(=O)CC2CCCCC2)cc1
Rattus norvegicus [3]
  Peak rhGH: 15.7 ng/mL

## O=C(O)Cc1ccc(NS(=O)(=O)c2ccccc2)cc1
Rattus norvegicus [4]
  Peak rhGH: 0 ng/mL

## O=C(O)CCCc1ccc(NC(=O)CCCC2CCCCC2)cc1
Rattus norvegicus [1]
  Peak rhGH: 26 ng/mL

## O=C(CCCC1CCCCC1)Nc1ccc(C(=O)O)cc1
Rattus norvegicus [4]
  Peak rhGH: 29.3 ng/mL

## O=C(O)c1ccc(NS(=O)(=O)c2ccccc2)cc1
Rattus norvegicus [4]
  Peak rhGH: 13.7 ng/mL
Rattus norvegicus [1]
  Peak rhGH: 0 ng/mL
